Results on seven compounds are retold here after ChEMBL document CHEMBL3046821, “Phospholipase A2 inhibitors synthesized by two entomopathogenic bacteria, Xenorhabdus nematophila and Photorhabdus temperata subsp. temperata” (Appl Environ Microbiol, 2012).

Converted amounts (≈) assume the structure as drawn. The source made the active and inactive calls. The rule behind the calls is not given here. Residues, ends and D or L forms follow the SMILES beside them.

The subject of test [1] is Spodoptera exigua. Description: Inhibition of immune responses in Spodoptera exigua fifth-instar larvae assessed as inhibition of hemocytic nodulation in response to Escherichia coli challenge by stereomicroscopy. The following applies: read-out: I50. The class given is functional, organism-based. Summed up: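 Fifth-instar S. exigua injected with E. coli (3.2 × 10^4 cells) mixed with compound in 10 μl; after 8 h at 25°C melanized nodules counted under stereomicroscope at ×50. Three replicates; I50 derived.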

The subject of test [2] is Plutella xylostella. As to the kind of experiment: Potentiation of 1000 ppm Bacillus thuringiensis-induced pathogenicity against Plutella xylostella (diamondback moth) fourth-instar larvae at 10000 ppm measured 48 hr post compound treatment. Type of test: functional, organism-based. The method in brief:
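P. xylostella larvae fed Chinese cabbage pieces (1 cm2) dipped 5 min in test solutions together with commercial B. thuringiensis subsp. kurstaki, briefly dried in dark. Mortality at 48 h, with dead meaning no coordinated movement on probing; 10 larvae per replicate, three replicates; arcsine-square-root transformed, LSD test.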

The subject of test [3] is Plutella xylostella. Description: Insecticidal activity against Plutella xylostella (diamondback moth) fourth-instar larvae fed on cabbage leaves soaked in compound solutions measured 48 hr post compound treatment by leaf-dipping method. The class given is functional. The method in brief: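 Leaf-dip feeding assay: Chinese cabbage pieces (1 cm2) soaked 5 min in test solutions at predetermined concentrations, briefly dried in the dark, then fed to P. xylostella larvae (field-origin colony reared on cabbage at 25 ± 1°C, 16:8 h light:dark). Three replicates of 10 larvae per dose. Mortality scored at 48 h; dead = no coordinated movement when prodded. Dose-mortality curves give LC50.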

Test [4] is described as follows: (§1) Inhibition of PLA2 in hemocytes of Spodoptera exigua fifth-instar larvae using pyrene-labeled phospholipid substrate by spectrofluorometry. Type of test: cell-based. The settings on record: read-out: I50. Summed up:
(§2)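 PLA2 from fifth-instar S. exigua hemocytes: hemolymph spun 500 × g 10 min, hemocytes sonicated in PBS, 12,500 × g 10 min 4°C supernatant. Enzyme (10 μg) preincubated with 10 μl sample, 25°C, 10 min; pyrene-labeled phosphatidylcholine substrate added with BSA and CaCl2 in PBS pH 7.4; residual activity by fluorescence, ex 348/em 390 nm. Triplicate independent samplings; I50 derived.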

The test system of test [5] is Spodoptera exigua. The test is described as §1. Type of test: cell-based. Summed up:
as §2

Test [6] concerns Phenoloxidase (Spodoptera exigua). Description: Inhibition of phenoloxidase activity in hemolymph of Spodoptera exigua fifth-instar larvae using DOPA substrate.

As for `O=C(O)[C@H](Cc1ccc(O)cc1)NC(=O)[C@@H]1CCCN1` (H-Pro-Tyr-OH), the figures for the IC50 (in the test on Spodoptera exigua [1]; in test [4]) were 473 µM and 522 µM, respectively. Moreover, in the test with Plutella xylostella [2], the result was Active. The LC50 with Plutella xylostella [3] was found to be 7690 µg/mL (≈ 27.6 mM). Further, the inhibition entry (with Spodoptera exigua [5]; in test [6]) was “Dose-dependent effect” in each case.
For `O=C(O)CCc1ccc(O)cc1` [HYDROXYPHENYL PROPIONIC ACID], the IC50 in the test on Spodoptera exigua [1] was 58.7 µM; in test [4] it was 49.5 µM. Further, in the test with Plutella xylostella [2], the outcome was Active. The compound further showed an LC50 with Plutella xylostella [3] of 6640 µg/mL (≈ 40 mM). The inhibition result (in the test on Spodoptera exigua [5]; in test [6]) was “Dose-dependent effect” throughout.
With `CC(=O)N[C@@H](Cc1ccccc1)C(=O)NCC(=O)N[C@H](C(=O)O)C(C)C` (Ac-Phe-Gly-Val-OH), the IC50 was 423 µM in the test on Spodoptera exigua [1] and 428 µM in test [4]. Moreover, in the test with Plutella xylostella [2], the result was Active. In the test on Plutella xylostella [3], this compound yielded an LC50 of 8350 µg/mL (≈ 23 mM). In addition, the inhibition result (in the test on Spodoptera exigua [5]; in test [6]) was “Dose-dependent effect” throughout.
As for `O=C1N[C@@H](Cc2ccc(O)cc2)C(=O)N2CCC[C@@H]12`, the IC50 was determined as 37.7 µM in the test on Spodoptera exigua [1] and 47.8 µM in test [4]. For the same compound, the outcome with Plutella xylostella [2] was Active. In addition, the LC50 with Plutella xylostella [3] was determined as 5950 µg/mL (≈ 22.9 mM). Besides, the inhibition result with Spodoptera exigua [5] is “Dose-dependent effect”.
Consider `O=C1Cc2ccccc2N1` [OXINDOLE], for which the values for the IC50 (with Spodoptera exigua [1]; in test [4]) were 32.3 µM and 46.2 µM, respectively. The result in the test with Plutella xylostella [2] was Active. Moreover, in the test with Plutella xylostella [3], the LC50 was 4830 µg/mL (≈ 36.3 mM). Besides, the inhibition result (with Spodoptera exigua [5]; in test [6]) was “Dose-dependent effect” throughout.
With `CC(=O)/C=C/c1ccccc1` [BUTENONE], the outcome in the test with Plutella xylostella [2] was Active. Also, the inhibition result in the test on Spodoptera exigua [5] is “Dose-dependent effect”.
Turning to `c1ccc2[nH]ccc2c1` [INDOLE], the IC50 with Spodoptera exigua [1] is 52.9 µM; in test [4], 64.9 µM. Also, in the test on Plutella xylostella [2], the result was Active. This compound had an LC50 with Plutella xylostella [3] of 6270 µg/mL (≈ 53.6 mM). The inhibition entry in the test on Spodoptera exigua [5] is “Dose-dependent effect”.

For orientation: LC50 means the concentration lethal to half of the exposed cells or organisms. A lower LC50 goes with a more lethal substance.
